Results on 15 compounds are retold here after ChEMBL document CHEMBL1133219, “Design and evaluation of dihydroisoquinolines as potent and orally bioavailable human cytomegalovirus inhibitors” (Bioorg Med Chem Lett, 2000).

One may read the CC50 as the concentration at which the toxic effect on the cells reaches its halfway point. The low end stands for greater toxicity to the cells, the high end for lower toxicity to the cells. For orientation: IC50 means the concentration that gives 50% inhibition. A higher IC50 goes with weaker potency in that assay. The term Cmax denotes the maximum level reached in the sampled fluid or tissue. One may read the half-life as the time needed for the level to fall by half in the phase considered. Read a low half-life as fast loss.

The structures appear in SMILES notation. In brackets after ≈: the same amount, converted by molar mass.

Data set [1] has as its system Hs68. The data set is described as follows: Cytotoxic activity in Hs 68 cell line by inhibition of cell proliferation. The data set is classed as functional. To be noted: Homo sapiens.
Data set [2] deals with Human betaherpesvirus 5. Briefly: Antiviral activity determined against human cytomegalovirus (HCMV) in Hs 68 cell line by plaque reduction assay. The class given is functional, organism-based. To be noted: Human betaherpesvirus 5, Hs68. For orientation: Plaque reduction counts the foci of infection that form in a cell layer.
Data set [3] deals with Mus musculus. Briefly: The area under concentration-time curve(AUC) was determined at 5 mg/kg of compound dose, administered intravenously in mice. Conditions: in vivo, iv. The class given is ADME, organism-based. Details: dose 5 mg/kg, route intravenous. The method in brief: (§1)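 Mice dosed po or iv, and plasma sampled over time. Non-compartmental analysis of mean plasma concentrations gave Cmax, AUC and t1/2. AUC taken by linear trapezoidal method from zero to last sample, extrapolated to infinity with terminal slope λz. t1/2 = 0.693/λz. Mean of triplicates (SD<8%).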

Data set [4] has as its system Mus musculus. Briefly: The area under concentration-time curve(AUC) was determined at 50 mg/kg of compound dose, administered perorally in mice. Conditions: in vivo, po. Details: dose 50 mg/kg, route oral. The data set is classed as ADME, organism-based. The method, boiled down:
as §1

Data set [5] can be described thus: Pharmacokinetic studies were carried out in vivo after administration of compound at 50 mg/kg perorally in mice. The class given is ADME, organism-based. Details: dose 50 mg/kg, route oral. To be noted: mouse, po. The method in brief: as §1
Data set [6] is described as follows: (§2) Half life was evaluated at 50 mg/kg of compound dose, administered perorally in mice. The class given is ADME, organism-based. Details: dose 50 mg/kg, route oral. To be noted: mouse, in vivo, po. The method, boiled down: (§3)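 Mouse PK with plasma levels after oral dosing. Mean plasma data analysed non-compartmentally. Terminal slope (λz) obtained from the concentration-time curve, and t1/2 taken as 0.693/λz. Data are means of triplicates (SD<8%).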

Data set [7] can be described thus: Pharmacokinetic studies were carried out in vivo after administration of compound at 5 mg/kg intravenously in mice. The class given is ADME, organism-based. Details: dose 5 mg/kg, route intravenous. Conditions: mouse, iv. The method, boiled down: as §1
Data set [8] concerns Mus musculus. The data set is described as follows: The area under concentration-time curve(AUC) was determined at 5 mg/kg of compound dose, administered perorally in mice. The data set is classed as ADME, organism-based. Details: dose 5 mg/kg, route oral. To be noted: in vivo, po. The method, boiled down: as §1
Data set [9] has as its system Mus musculus. The data set is described as follows: The area under concentration-time curve(AUC) was determined at 50 mg/kg of compound dose, administered intravenously in mice. The data set is classed as ADME, organism-based. Details: dose 50 mg/kg, route intravenous. Conditions: in vivo, iv. The method, boiled down:
as §1

Data set [10] in a line: Pharmacokinetic studies were carried out in vivo after administration of compound at 5 mg/kg perorally in mice. The class given is ADME, organism-based. Details: dose 5 mg/kg, route oral. Conditions: mouse, po. The method in brief:
as §1

A short description of data set [11]: Pharmacokinetic studies were carried out in vivo after administration of compound at 50 mg/kg intravenously in mice. The data set is classed as ADME, organism-based. To be noted: mouse, iv. Details: dose 50 mg/kg, route intravenous. The method in brief:
as §1

The nature of data set [12]: Percent oral bioavailability was determined after administration of compound at 5 mg/kg perorally in mice. To be noted: mouse, in vivo, read-out: BA. The data set is classed as ADME, organism-based. The method, boiled down: (§4)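 Mouse PK comparing oral and intravenous dosing. AUC estimated by linear trapezoid from time zero to last sample, extrapolated to infinity via terminal slope. Oral bioavailability calculated as AUCpo,0-∞/AUCiv,0-∞ at the corresponding dose. Mean of triplicate data (SD<8%).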

The nature of data set [13]: Percent oral bioavailability was determined after administration of compound at 50 mg/kg perorally in mice. Conditions: mouse, in vivo, read-out: BA. The class given is ADME, organism-based. The method in brief:
as §4

Data set [14] is described as follows: Half life was evaluated at 5 mg/kg of compound dose, administered perorally in mice. The data set is classed as ADME, organism-based. Details: dose 5 mg/kg, route oral. To be noted: mouse, in vivo, po. The method in brief:
as §3

Data set [15] concerns Mus musculus. The data set is described as §2. The data set is classed as ADME, organism-based. Conditions: in vivo, po. Details: dose 50 mg/kg, route oral. The method in brief: as §3
In data set [16] the test system is Mus musculus. The data set is described as follows: Half life was evaluated at 5 mg/kg of compound dose, administered intravenously in mice. To be noted: in vivo, iv.

Consider `COc1ccccc1CNC(=O)c1ccc2c(Br)nccc2n1`, for which the CC50 in [1] is approximately 25 µg/mL (≈ 67.2 µM). In data set [2], this compound yielded an IC50 of more than 25 µg/mL.
Turning to `COc1ccccc1CNC(=O)c1ccc2c(C)nccc2n1`, in data set [1], the cytotoxic concentration (CC50) was more than 25 µg/mL. In data set [2], the IC50 is more than 10 µg/mL.
Compound `COc1ccccc1CNC(=O)c1ccc2c(Cl)nccc2n1` had a cytotoxic concentration (CC50) in data set [1] of approximately 3.2 µg/mL (≈ 9.76 µM). In [2], this compound registered an IC50 of more than 10 µg/mL.
Take `O=C(NCCc1cccs1)C1=Cc2ccncc2CC1`: the CC50 in data set [1] stood at 15 µg/mL (≈ 52.7 µM). In addition, the IC50 in [2] is 0.17 µg/mL (≈ 0.598 µM).
Compound `O=C(NCCc1ccccc1)C1=Cc2ccncc2CC1` yielded a CC50 in data set [1] of 25 µg/mL (≈ 89.8 µM). Moreover, the concentration for half-maximal inhibition (IC50) in data set [2] worked out at 0.71 µg/mL (≈ 2.55 µM).
For the compound `CC(C)Oc1ccccc1CNC(=O)C1=Cc2ccncc2CC1`, in [1], the CC50 stood at 12.5 µg/mL (≈ 38.8 µM). This compound also registered a half-inhibitory concentration (IC50) in data set [2] of 0.68 µg/mL (≈ 2.11 µM).
For the compound `COc1ccccc1CNC(=O)C1=Cc2ccncc2CC1`, the AUC in data set [3] stood at 57 ug m-1 min-1; in data set [4], 734 ug m-1 min-1. The Cmax in data set [5] stood at 12500 ng/mL; in data set [7], 6940 ng/mL. This compound returned a CC50 in data set [1] of more than 50 µg/mL. In data set [2], this compound came in with an IC50 of 0.64 µg/mL (≈ 2.17 µM). The half-life in data set [6] stood at 42.3 min.
Take `O=C(NCCc1c[nH]c2ccccc12)C1=Cc2ccncc2CC1`: the AUC was determined as 94 ug m-1 min-1 in data set [3], 21 ug m-1 min-1 in data set [8], 2914 ug m-1 min-1 in data set [9] and 1762 ug m-1 min-1 in [4]. Moreover, the maximum concentration (Cmax) in [10] was found to be 600 ng/mL; in [11], 57800 ng/mL; in data set [5] it was 15100 ng/mL; in data set [7], 5560 ng/mL. In addition, the figures for the bioavailability in data set [12] and in data set [13] were 22.5% and 60.4%, respectively. Also, the half-life in data set [14] was found to be 15.2 min; in data set [6], 72.5 min. This compound showed a CC50 in data set [1] of 5 µg/mL (≈ 15.8 µM). For the same compound, 0.1 µg/mL (≈ 0.315 µM) corresponded to half-maximal inhibition in data set [2] (IC50). Also, the T1/2 stood at 43.9 min in data set [15] and 14.2 min in [16].
Turning to `COc1ccc(OC)c(CCNC(=O)C2=Cc3ccncc3CC2)c1`, in [1], the CC50 was more than 50 µg/mL. Besides, inhibition in [2] was half-maximal at 0.23 µg/mL (≈ 0.68 µM) (IC50).
In turn, `COc1ccccc1CNC(=O)c1ccc2c(F)nccc2n1` registered a CC50 in data set [1] of approximately 10 µg/mL (≈ 32.1 µM). This compound also came in with an IC50 in data set [2] of approximately 10 µg/mL (≈ 32.1 µM).
Turning to `COc1ccccc1CNC(=O)c1ccc2c(N)nccc2n1`, in data set [1], the CC50 is approximately 12.5 µg/mL (≈ 40.5 µM). The IC50 in [2] was approximately 10 µg/mL (≈ 32.4 µM).
`COc1ccccc1CNC(=O)c1ccc2c(OC)nccc2n1` showed a CC50 in data set [1] of more than 50 µg/mL. In addition, in data set [2], the half-inhibitory concentration (IC50) was more than 25 µg/mL.
For `COc1ccccc1CCNC(=O)C1=Cc2ccncc2CC1`, the CC50 in [1] was more than 25 µg/mL. Further, 10 µg/mL (≈ 32.4 µM) corresponded to half-maximal inhibition in data set [2] (IC50).
The compound `COc1ccccc1CNC(=O)C1CCc2cnccc2C1` (centres undefined) displayed a CC50 in data set [1] of 100 µg/mL (≈ 337 µM). The compound further came in with an IC50 in data set [2] of 25 µg/mL (≈ 84.4 µM).
In the case of `COc1ccccc1CNC(=O)c1ccc2c[n+]([O-])ccc2n1`, half-maximal cytotoxicity in data set [1] (CC50) was put at 100 µg/mL (≈ 323 µM). The IC50 in data set [2] was more than 25 µg/mL.
